Screening data from PubChem BioAssay.
OX1R antag-1 = OX1R (HCRTR1) antagonists, primary screen, fluorescence, CHO/OX1R cells, Fluo-8 calcium, orexin A; Orexin/Hypocretin receptor type 1 (Homo sapiens), O43613; Fluo-8 calcium fluorescence; inhibition, % at 5 µM; 0.43% of 330,000 active; AID 434989, 2010;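 active means inhibition above its plate's threshold, mean inhibition of all tested compounds on the plate plus 3 SD, cut at about 37% in these data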;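 further: 0% = orexin A challenge wells and 100% = SB-334867-A antagonist wells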
Target sequence (O43613 whole entry, looked up): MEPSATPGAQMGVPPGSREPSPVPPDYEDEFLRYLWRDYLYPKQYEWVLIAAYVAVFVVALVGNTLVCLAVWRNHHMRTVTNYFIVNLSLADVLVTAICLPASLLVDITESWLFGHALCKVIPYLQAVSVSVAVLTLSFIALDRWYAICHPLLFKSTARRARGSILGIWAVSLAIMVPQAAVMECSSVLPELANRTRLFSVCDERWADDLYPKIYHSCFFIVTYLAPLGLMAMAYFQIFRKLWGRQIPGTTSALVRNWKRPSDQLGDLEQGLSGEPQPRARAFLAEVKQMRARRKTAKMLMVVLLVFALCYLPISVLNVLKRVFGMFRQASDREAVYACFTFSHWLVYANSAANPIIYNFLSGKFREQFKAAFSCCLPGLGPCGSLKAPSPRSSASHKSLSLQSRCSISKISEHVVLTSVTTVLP
GalR3 antagonist = GalR3 antagonists in HEK293 cells, primary screen, cell-based, fluorescence readout | HEK293 GalR3-CNG cAMP membrane potential fluorescence; galR3 body fused to GalR1 C-terminus | inhibition, % at 3 µM | AID 651719, 2012 | 0.44% of 360,000 active | Galanin receptor type 3 (Homo sapiens), O60755;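 active means inhibition above the screen-wide average plus 3 SD, cut at about 13% in these data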;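 further: forskolin and galanin both at EC90 stimulate the cells; cAMP rise reported by CNG channel membrane potential dye signal; 0% = forskolin plus galanin with DMSO and 100% = forskolin alone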
Target sequence (O60755 1-299 limits assumed): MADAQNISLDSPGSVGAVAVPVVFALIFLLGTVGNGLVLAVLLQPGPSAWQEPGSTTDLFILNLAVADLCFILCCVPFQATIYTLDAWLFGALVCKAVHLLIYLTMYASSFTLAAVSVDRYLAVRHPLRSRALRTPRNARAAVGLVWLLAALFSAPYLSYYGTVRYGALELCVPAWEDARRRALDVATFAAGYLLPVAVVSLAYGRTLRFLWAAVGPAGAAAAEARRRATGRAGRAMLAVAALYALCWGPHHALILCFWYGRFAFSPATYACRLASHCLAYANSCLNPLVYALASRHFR
CHO parental Ca = ATP-evoked calcium signal inhibitors, parental CHO, primary screen, counter-screen for OX1R antagonist project, cell-based, fluorescence, Fluo-8 calcium dye. parental CHO-K1, ATP-induced calcium, Fluo-8 fluorescence. AID 463079, 2010. inhibition, % at 5.6 µM. 0.63% of 330,000 active;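 active means inhibition above that plate's mean sample inhibition plus 3 SD, cut at about 26% in these data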;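 further: 0% = ATP-challenged DMSO wells and 100% = DMSO wells without ATP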
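Assay system: parental CHO cells; Read-out basis: percent inhibition of ATP-evoked calcium rise, normalized to controls; Benchmarks: ATP and no-ATP DMSO wells; Compound dosing: single nominal dose of 5.6 µM per compound; Signal: Fluo-8 calcium dye fluorescence; Also added: ATP as calcium-mobilizing challenge; Repeats: singlicate.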
GPR7 antag = GPR7 receptor antagonists, primary screen, cell-based, fluorescence, single concentration. GPR7-expressing cells, fluorescence antagonist assay. inhibition, % at 4.4 µM. Neuropeptides B/W receptor type 1 (Homo sapiens), P48145. 1.1% of 290,000 active; in the data active means inhibition above about 16%, passing the limit was not always enough;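 further: cells stimulated with the agonist NPW; 0% = agonist with vehicle and 100% = vehicle without agonist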
OX1R antag-2 = antagonists of human orexin 1 receptor (OX1R). Orexin/Hypocretin receptor type 1 (Homo sapiens), O43613. OX1R-expressing cells, FRET antagonist read-out. inhibition, % at 6.6 µM. 1.8% of 330,000 active. AID 485270, 2010; in the data active means inhibition mostly above about 38%, no sharp cut-off; inactive means mostly below about 40%;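 further: 0% = agonist challenge alone and 100% = reference antagonist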
Numbers without * were called inactive; . = no result shown. Rows were chosen to be rich in hits. Some 3.1% of all compounds tested hit in one or more screens of this group.

SMILES	OX1R antag-1	GalR3 antagonist	CHO parental Ca	GPR7 antag	OX1R antag-2
COCc1cc(C)nc(SCC(=O)Nc2cccc3cccnc23)c1C#N	-2.0	0.2	-8.4	-2.6	52.5*
COc1ccc(Cc2n[nH]c(=S)n2-c2cc(C)ccc2C)cc1OC	.	-9.1	.	.	.
Cc1c(-c2nc(N)nc(Nc3ccccc3F)n2)oc2ccccc12	-4.7	-5.1	-2.0	-1.6	38.8*
O=C(Nc1ncc([N+](=O)[O-])s1)c1ccc2c(c1)OCO2	-1.5	-6.7	29.0*	-13.5	59.7
O=C(COC(=O)C1CC2C=CC1C2)Nc1cccc(S(=O)(=O)N2CCCCCC2)c1 (centres undefined)	4.3	-4.0	33.0*	-8.7	21.1
CCOC(=O)C1=CCC(c2cccc(C)c2)N(S(=O)(=O)c2ccc(C)cc2)C1 (centres undefined)	.	-5.6	.	.	.
COCCNc1nc(NCc2cc(-c3ccc(OC)cc3)no2)c2sccc2n1	.	-4.9	.	.	.
CCOC(=O)c1nn(-c2ccc(C)cc2)c(=O)c2c(N)scc12	-16.6	-4.6	-17.9	-9.1	76.6*
Cc1ccc(S(=O)(=O)Nc2ccc3c(c2)ncn3C(C)(C)C)cc1	-17.9	-7.0	-12.7	-5.0	-0.6
CCc1cccc2c(C(=O)COC(=O)c3nn(C)c(=O)c4ccccc34)c[nH]c12	8.9	-3.5	-2.2	-0.2	59.9
Cc1ccc(-c2noc(CCC(=O)NC3CCCC3)n2)cc1	-6.3	-6.6	-8.0	-1.1	4.7
Cc1cn([C@H]2C[C@H](O)[C@@H](CNC(=O)[C@@H]3CCCN3Cc3ccccc3)O2)c(=O)[nH]c1=O	.	-3.5	.	.	.
O=C(Nc1cc(S(=O)(=O)N2CCOCC2)ccc1N1CCCC1)c1ccccc1C(F)(F)F	.	-6.9	.	.	.
Cc1ccc(NS(=O)(=O)c2ccc(NC(=O)c3ccc(Br)o3)cc2)c(C)c1	39.4	-3.7	35.9*	10.6	19.2
O=C(Nc1nnc(CSCc2ccccc2F)s1)c1cccc([N+](=O)[O-])c1	-16.6	0.5	-4.3	16.6	42.8*
CCOC(=O)c1ccc(N=Cc2cnc(N)nc2N)cc1	.	-6.4	.	.	.
COc1ccc(NC(=O)C2(C)Cc3c(-c4cccc(C(N)=O)c4)ccnc3O2)cn1 (centres undefined)	.	-4.6	.	.	.
CCCCNc1c(-c2ccc(SC3CCCCC3)c(OC)c2)nc2ccc(C)cn12	21.3	-6.3	25.4	.	13.5
CN1CCN(C(=O)c2cnc(Cc3c[nH]c4ccccc34)c(I)c2)CC1	.	-6.7	.	.	.
O=C(O)c1ccc(-n2c(/C=C/c3ccccc3)nc3ccccc3c2=O)cc1	3.5	-5.8	8.4	-21.1	37.4*
CC(=O)Nc1cc(-c2cccc(CO)c2)cn2c(-c3ccc(F)cc3)cnc12	.	0.0	.	.	.
COc1cc2c(cc1NC(=O)c1ccccc1F)CCCC2	-22.9	-4.0	-3.5	-5.2	20.8
COc1ccc(C(=O)N/N=C/c2ccc3cccc(OCc4ccccc4)c3n2)cc1	-23.9	-1.0	-34.8	-7.2	76.4*
O=C(O)c1cc2nccc(-c3ccc(F)cc3)n2n1	-16.6	1.2	1.9	-4.3	43.2*
CC(C)=C(C#N)c1nc2ccccc2s1	74.3*	-3.6	49.9*	1.8	9.5
SMILES	OX1R antag-1	GalR3 antagonist	CHO parental Ca	GPR7 antag	OX1R antag-2
Cc1cc(NC(=O)Cn2nc(-c3cccs3)ccc2=O)cc(C)c1Br	-15.6	-5.7	-8.7	-4.4	14.4
COc1ccc(/C=N/NC(=O)c2cc3c(ccc4ccccc43)o2)c(OC)c1	.	-2.1	.	5.2	.
N#C/C(=N\Nc1ccccc1)C(N)=S	2.5	-0.5	-10.1	-6.5	24.8
COc1ccc(Cl)cc1NC(=O)CSc1nc2sccc2c(=O)[nH]1	-16.5	1.7	-18.1	-13.2	62.9*
COCCN1C(=O)CCC1(C)C(=O)NC1CCCCC1 (centres undefined)	.	-3.9	.	.	.
C=CCCN([C@H](CO)Cc1ccccc1)S(=O)(=O)c1ccccc1Br	22.9	-6.9	-18.6	.	45.9*
Cc1nc2cc(-c3ccc(Cl)cc3)nn2c(C)c1CCC(=O)NC(C)c1ccc2c(c1)OCCO2 (centres undefined)	7.1	3.3	-16.7	3.6	49.4*
CCOC(=O)C1=C(C(=O)OCC)C2N(Cc3ccc(Br)cc3)c3ccccc3[C@@]23C[C@@H](C(=O)OC)N(S(=O)(=O)c2ccc(Br)cc2)C3=N1 (some centres undefined)	.	-3.0	.	.	.
O=C(CN1CCN(c2ccccc2O)CC1)Nc1cc([N+](=O)[O-])ccc1Cl	-5.5	7.8	-18.7	-9.7	57.9*
N#Cc1c(N)nc(SCC(=O)NC2CCCCC2)c(C#N)c1-c1ccc(Cl)cc1	-12.3	-0.1	-13.6	-6.0	3.5
COc1ccc(N2CCN(C(=O)CSc3nnc(C)c(=O)[nH]3)CC2)cc1	-4.7	-3.3	36.7*	-20.9	-2.2
Cc1cccc(N=C2CCCC2C(=O)Nc2cccc(C)c2C)c1C (centres undefined)	.	-7.1	.	.	.
N#CC(C#N)=C1C=CC=CN1/C(=C\c1ccco1)C(=O)c1ccc(Br)cc1	24.0	6.7	49.3*	8.4	61.4*
O=C(NCc1ccccc1)[C@@H]1CCCN1C(=O)[C@H]1CCCN1C(=O)C1CCCCC1	.	-2.0	.	.	.
O=C(Oc1ccc[nH]c1=O)c1cc([N+](=O)[O-])cc([N+](=O)[O-])c1	0.0	-8.5	7.5	-7.0	68.5*
C#CCn1cc(/C=N/NC(=O)c2cc3ccccc3o2)c2ccccc21	-1.1	1.8	-5.8	-5.1	72.2*
COC(=O)N1Cc2ccnnc2CC1c1ccccc1-c1ccc(OC)cc1 (centres undefined)	.	-7.9	.	.	.
O=C(/C=C/c1ccc(OCCCF)cc1)Nc1ccnc(-c2cccnc2)n1	-14.9	-6.7	-5.0	1.5	27.6
COc1cc2c(C#CCCO)c(-c3ccsc3)oc(=O)c2cc1OC	-6.3	-7.7	-17.1	.	61.4*
O=C(O)c1ccc(S(=O)(=O)c2ccc([N+](=O)[O-])cc2[N+](=O)[O-])cc1	-7.1	-10.0	1.1	4.3	56.8*
COC(=O)[C@H](C)NC(=O)NC1CCCc2ccccc21 (some centres undefined)	61.5*	.	35.8*	-1.9	4.2
COc1cc2c(cc1OC)/C(=C/C(=O)c1ccc(F)cc1)NCC2	-46.2	14.8*	-15.7	-10.6	4.6
CCOC(=O)/C(=C\c1ccc(N2CCC(c3ccccc3)=N2)cc1)C(C)=O	.	-4.2	.	.	.
CCn1c(SCC(=O)Nc2nc3ccccc3s2)nnc1-c1ccc(OC)cc1	-1.7	-0.3	38.8*	-7.1	33.7
CCN(CC)S(=O)(=O)c1cc(NC(=O)CNc2cccc(S(=O)(=O)N3CCCC3)c2)ccc1C	30.0	.	45.4*	.	33.8
O=C(COC(=O)CNC(=O)c1ccccc1)NC12CC3CC(CC(C3)C1)C2	.	-6.0	.	.	.
COc1cc2[nH]c(Cl)c([N+](=O)[O-])c2cc1OC	-0.1	-4.3	4.2	-10.3	72.7*
